Measurements as given in ChEMBL document CHEMBL4364301 (Eur J Med Chem, 2019).

Key:
Type in all cases: functional
DU-145 [1] = experiment: Antiproliferative activity against human DU145 cells assessed as reduction in cell growth incubated for 96 hrs by propidium iodide based 2D monolayer assay; conditions: DU-145, 96 h
Procedure, shortened: (§1)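 After 24 h recovery, compound in medium or medium alone (control wells) was added at 10 half-log concentrations from 0.0032 to 100 µM, in triplicate, with at most 0.3% DMSO. After 96 h, wells were PBS-washed, stained with 7 µg/ml PI and 0.1% Triton X-100, and fluorescence read at 530/620 nm. IC50 came from a 4-parameter fit, geometric mean.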

DU-145 [2] = experiment: Antiproliferative activity against human DU145 cells assessed as T/C value at 3.2 x 10^-2 uM incubated for 96 hrs by propidium iodide based 2D monolayer assay; procedure, shortened: as §1
VCaP [3] = experiment: Antiproliferative activity against human VCaP cells assessed as T/C value at 1 uM incubated for 96 hrs by propidium iodide based 2D monolayer assay
Procedure, shortened: as §1, with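 “Cells were kept in RPMI 1640 with 25 mM HEPES, 10% FCS and gentamicin at 37 °C under 5% CO2, and plated at 4,000-20,000 cells/well. After 24” for “After 24”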

CWR22R [4] = experiment: Antiproliferative activity against human 22Rv1 cells assessed as T/C value at 3.2 x 10^-1 uM incubated for 96 hrs by propidium iodide based 2D monolayer assay
Procedure, shortened: as §1, with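 “Cells were kept in RPMI 1640 with 25 mM HEPES, 10% FCS and gentamicin at 37 °C under 5% CO2, and plated at 4,000-20,000 cells/well. After 24” for “After 24”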

LNCaP [5] = experiment: Antiproliferative activity against human LNCAP cells assessed as T/C value at 3.2 x 10^-2 uM incubated for 96 hrs by propidium iodide based 2D monolayer assay
Procedure, shortened: as §1, with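 “Cells were kept in RPMI 1640 with 25 mM HEPES, 10% FCS and gentamicin at 37 °C under 5% CO2, and plated at 4,000-20,000 cells/well. After 24” for “After 24”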

DU-145 [6] = experiment: Antiproliferative activity against human DU145 cells assessed as T/C value at 1 x 10^-2 uM incubated for 96 hrs by propidium iodide based 2D monolayer assay; procedure, shortened: as §1
CWR22R [7] = experiment: Antiproliferative activity against human 22Rv1 cells assessed as T/C value at 3.2 x 10^1 uM incubated for 96 hrs by propidium iodide based 2D monolayer assay
Procedure, shortened: as §1, with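 “Cells were kept in RPMI 1640 with 25 mM HEPES, 10% FCS and gentamicin at 37 °C under 5% CO2, and plated at 4,000-20,000 cells/well. After 24” for “After 24”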

CWR22R [8] = experiment: Antiproliferative activity against human 22Rv1 cells assessed as T/C value at 1 x 10^1 uM incubated for 96 hrs by propidium iodide based 2D monolayer assay
Procedure, shortened: as §1, with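 “Cells were kept in RPMI 1640 with 25 mM HEPES, 10% FCS and gentamicin at 37 °C under 5% CO2, and plated at 4,000-20,000 cells/well. After 24” for “After 24”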

DU-145 [9] = experiment: Antiproliferative activity against human DU145 cells assessed as T/C value at 1 x 10^2 uM incubated for 96 hrs by propidium iodide based 2D monolayer assay
Procedure, shortened: as §1, with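 “Cells were kept in RPMI 1640 with 25 mM HEPES, 10% FCS and gentamicin at 37 °C under 5% CO2, and plated at 4,000-20,000 cells/well. After 24” for “After 24”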

VCaP [10] = experiment: Antiproliferative activity against human VCaP cells assessed as T/C value at 1 x 10^-2 uM incubated for 96 hrs by propidium iodide based 2D monolayer assay
Procedure, shortened: as §1, with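 “Cells were kept in RPMI 1640 with 25 mM HEPES, 10% FCS and gentamicin at 37 °C under 5% CO2, and plated at 4,000-20,000 cells/well. After 24” for “After 24”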

VCaP [11] = experiment: Antiproliferative activity against human VCaP cells assessed as T/C value at 1 x 10^1 uM incubated for 96 hrs by propidium iodide based 2D monolayer assay
Procedure, shortened: as §1, with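 “Cells were kept in RPMI 1640 with 25 mM HEPES, 10% FCS and gentamicin at 37 °C under 5% CO2, and plated at 4,000-20,000 cells/well. After 24” for “After 24”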

LNCaP [12] = experiment: Antiproliferative activity against human LNCAP cells assessed as T/C value at 1 x 10^-2 uM incubated for 96 hrs by propidium iodide based 2D monolayer assay
Procedure, shortened: as §1, with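 “Cells were kept in RPMI 1640 with 25 mM HEPES, 10% FCS and gentamicin at 37 °C under 5% CO2, and plated at 4,000-20,000 cells/well. After 24” for “After 24”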

CWR22R [13] = experiment: Antiproliferative activity against human 22Rv1 cells assessed as T/C value at 1 x 10^2 uM incubated for 96 hrs by propidium iodide based 2D monolayer assay
Procedure, shortened: as §1, with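 “Cells were kept in RPMI 1640 with 25 mM HEPES, 10% FCS and gentamicin at 37 °C under 5% CO2, and plated at 4,000-20,000 cells/well. After 24” for “After 24”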

LNCaP [14] = experiment: Antiproliferative activity against human LNCAP cells assessed as T/C value at 3.2 x 10^-1 uM incubated for 96 hrs by propidium iodide based 2D monolayer assay
Procedure, shortened: as §1, with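 “Cells were kept in RPMI 1640 with 25 mM HEPES, 10% FCS and gentamicin at 37 °C under 5% CO2, and plated at 4,000-20,000 cells/well. After 24” for “After 24”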

CWR22R [15] = experiment: Antiproliferative activity against human 22Rv1 cells assessed as T/C value at 1 uM incubated for 96 hrs by propidium iodide based 2D monolayer assay
Procedure, shortened: as §1, with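 “Cells were kept in RPMI 1640 with 25 mM HEPES, 10% FCS and gentamicin at 37 °C under 5% CO2, and plated at 4,000-20,000 cells/well. After 24” for “After 24”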

LNCaP [16] = experiment: Antiproliferative activity against human LNCAP cells assessed as T/C value at 1 uM incubated for 96 hrs by propidium iodide based 2D monolayer assay
Procedure, shortened: as §1, with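 “Cells were kept in RPMI 1640 with 25 mM HEPES, 10% FCS and gentamicin at 37 °C under 5% CO2, and plated at 4,000-20,000 cells/well. After 24” for “After 24”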

CWR22R [17] = experiment: Antiproliferative activity against human 22Rv1 cells assessed as T/C value at 3.2 x 10^-2 uM incubated for 96 hrs by propidium iodide based 2D monolayer assay
Procedure, shortened: as §1, with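 “Cells were kept in RPMI 1640 with 25 mM HEPES, 10% FCS and gentamicin at 37 °C under 5% CO2, and plated at 4,000-20,000 cells/well. After 24” for “After 24”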

DU-145 [18] = experiment: Antiproliferative activity against human DU145 cells assessed as T/C value at 1 uM incubated for 96 hrs by propidium iodide based 2D monolayer assay; procedure, shortened: as §1
LNCaP [19] = experiment: Antiproliferative activity against human LNCAP cells assessed as T/C value at 1 x 10^1 uM incubated for 96 hrs by propidium iodide based 2D monolayer assay
Procedure, shortened: as §1, with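 “Cells were kept in RPMI 1640 with 25 mM HEPES, 10% FCS and gentamicin at 37 °C under 5% CO2, and plated at 4,000-20,000 cells/well. After 24” for “After 24”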

CWR22R [20] = experiment: Antiproliferative activity against human 22Rv1 cells assessed as T/C value at 3.2 uM incubated for 96 hrs by propidium iodide based 2D monolayer assay
Procedure, shortened: as §1, with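 “Cells were kept in RPMI 1640 with 25 mM HEPES, 10% FCS and gentamicin at 37 °C under 5% CO2, and plated at 4,000-20,000 cells/well. After 24” for “After 24”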

CWR22R [21] = experiment: Antiproliferative activity against human 22Rv1 cells assessed as reduction in cell growth incubated for 96 hrs by propidium iodide based 2D monolayer assay; conditions: 22Rv1, 96 h; procedure, shortened: as §1
DU-145 [22] = experiment: Antiproliferative activity against human DU145 cells assessed as T/C value at 3.2 x 10^-3 uM incubated for 96 hrs by propidium iodide based 2D monolayer assay; procedure, shortened: as §1
DU-145 [23] = experiment: Antiproliferative activity against human DU145 cells assessed as T/C value at 3.2 x 10^1 uM incubated for 96 hrs by propidium iodide based 2D monolayer assay
Procedure, shortened: as §1, with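 “Cells were kept in RPMI 1640 with 25 mM HEPES, 10% FCS and gentamicin at 37 °C under 5% CO2, and plated at 4,000-20,000 cells/well. After 24” for “After 24”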

VCaP [24] = experiment: Antiproliferative activity against human VCaP cells assessed as T/C value at 3.2 uM incubated for 96 hrs by propidium iodide based 2D monolayer assay
Procedure, shortened: as §1, with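 “Cells were kept in RPMI 1640 with 25 mM HEPES, 10% FCS and gentamicin at 37 °C under 5% CO2, and plated at 4,000-20,000 cells/well. After 24” for “After 24”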

VCaP [25] = experiment: Antiproliferative activity against human VCaP cells assessed as T/C value at 1 x 10^-1 uM incubated for 96 hrs by propidium iodide based 2D monolayer assay
Procedure, shortened: as §1, with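 “Cells were kept in RPMI 1640 with 25 mM HEPES, 10% FCS and gentamicin at 37 °C under 5% CO2, and plated at 4,000-20,000 cells/well. After 24” for “After 24”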

VCaP [26] = experiment: Antiproliferative activity against human VCaP cells assessed as T/C value at 3.2 x 10^-1 uM incubated for 96 hrs by propidium iodide based 2D monolayer assay
Procedure, shortened: (§2)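 VCaP cells in RPMI 1640 with 10% FCS at 37 °C, 5% CO2, seeded 4,000–20,000 cells/well and left 24 h before dosing. Compounds from DMSO stocks were diluted in half-log steps in medium, 10 concentrations 0.0032–100 μM, triplicate wells, max 0.3% DMSO. After 96 h, cells were washed, stained with 7 μg/ml propidium iodide plus 0.1% Triton X-100 for 1–2 h at room temperature, and fluorescence read at ex 530/em 620 nm.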

LNCaP [27] = experiment: Antiproliferative activity against human LNCAP cells assessed as T/C value at 3.2 uM incubated for 96 hrs by propidium iodide based 2D monolayer assay
Procedure, shortened: as §1, with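 “Cells were kept in RPMI 1640 with 25 mM HEPES, 10% FCS and gentamicin at 37 °C under 5% CO2, and plated at 4,000-20,000 cells/well. After 24” for “After 24”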

VCaP [28] = experiment: Antiproliferative activity against human VCaP cells assessed as reduction in cell growth incubated for 96 hrs by propidium iodide based 2D monolayer assay; procedure, shortened: as §2
VCaP [29] = experiment: Antiproliferative activity against human VCaP cells assessed as T/C value at 3.2 x 10^-3 uM incubated for 96 hrs by propidium iodide based 2D monolayer assay; procedure, shortened: as §2
LNCaP [30] = experiment: Antiproliferative activity against human LNCAP cells assessed as T/C value at 3.2 x 10^-3 uM incubated for 96 hrs by propidium iodide based 2D monolayer assay
Procedure, shortened: as §1, with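 “Cells were kept in RPMI 1640 with 25 mM HEPES, 10% FCS and gentamicin at 37 °C under 5% CO2, and plated at 4,000-20,000 cells/well. After 24” for “After 24”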

CWR22R [31] = experiment: Antiproliferative activity against human 22Rv1 cells assessed as T/C value at 1 x 10^-2 uM incubated for 96 hrs by propidium iodide based 2D monolayer assay
Procedure, shortened: as §1, with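 “Cells were kept in RPMI 1640 with 25 mM HEPES, 10% FCS and gentamicin at 37 °C under 5% CO2, and plated at 4,000-20,000 cells/well. After 24” for “After 24”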

LNCaP [32] = experiment: Antiproliferative activity against human LNCAP cells assessed as T/C value at 1 x 10^2 uM incubated for 96 hrs by propidium iodide based 2D monolayer assay
Procedure, shortened: as §1, with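 “Cells were kept in RPMI 1640 with 25 mM HEPES, 10% FCS and gentamicin at 37 °C under 5% CO2, and plated at 4,000-20,000 cells/well. After 24” for “After 24”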

With `CC1(C)C(=O)N(c2ccc(C#N)cc2C(F)(F)F)C(=S)N1c1ccc(S(F)(F)(F)(F)F)cc1` the IC50 (DU-145 [1]) was 12.7 µM, the IC70 (DU-145 [1]) was 29.1 µM and the T/C (DU-145 [2]) was 111%. It also gave a T/C (VCaP [3]) of 85%, a T/C (CWR22R [4]) of 101% and a T/C (LNCaP [5]) of 78%. The T/C (DU-145 [6]) was 111%, the T/C (CWR22R [7]) was 17% and the T/C (CWR22R [8]) was 25%. The T/C (DU-145 [9]) was 16%, the T/C (VCaP [10]) was 100% and the T/C (VCaP [11]) was 59%. It also gave a T/C (LNCaP [12]) of 76%, a T/C (CWR22R [13]) of 12% and a T/C (LNCaP [14]) of 82%. For the same compound, the T/C (CWR22R [15]) was 99%, the T/C (LNCaP [16]) was 66% and the T/C (CWR22R [17]) was 104%. For the same compound, the T/C (DU-145 [18]) was 104%, the T/C (LNCaP [19]) was 12% and the T/C (CWR22R [20]) was 78%. The IC50 (CWR22R [21]) was 5.4 µM, the IC70 (CWR22R [21]) was 8.45 µM and the T/C (DU-145 [22]) was 105%. The T/C (DU-145 [23]) was 37%, the T/C (VCaP [24]) was 74% and the T/C (VCaP [25]) was 103%. For the same compound, the T/C (VCaP [26]) was 89%, the T/C (LNCaP [27]) was 51% and the IC50 (VCaP [28]) was 100 µM. The IC70 (VCaP [28]) was > 100 µM, the T/C (VCaP [29]) was 93% and the T/C (LNCaP [30]) was 76%. It also gave a T/C (CWR22R [31]) of 104% and a T/C (LNCaP [32]) of 7%.
